Measured values from paper PMC4984525 (Cancer, 2011).

Test system: relapsed or refractory AML or high-grade myelodysplastic syndromes
Assay: Clinical efficacy
Assay type: in vivo, human
Summary of the method: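 Open-label, multicentre dose escalation in patients ≥17 y (ECOG 0–2). Test compound given IV over 1 h, on Day 1 (from 2.5 mg/m2) or on Days 1, 3 and 5 (from 0.8 mg/m2/day). Escalation steps were 50%, then 30%. Complete and partial remissions were scored during induction and later cycles; MDS used modified IWG criteria. Hydroxyurea was allowed during days 1–14.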

SMILES: CON(C)C(=O)N1N=C(c2cc(F)ccc2F)S[C@@]1(CCCN)c1ccccc1 [ARRY-520]
- partial response, % (34 patients with efficacy data): 3%
- partial response, patients n (34 patients with efficacy data): 1
- complete remissions (heavily pretreated relapsed/refractory AML or MDS): did not observe complete remissions
